# Experimental data published in ChEMBL document CHEMBL1127802, “Selective inhibitors of monoamine oxidase. 2. Arylamide SAR” (J Med Chem, 1994).
# Tests used:
# [1] = target: T1, MAO A (monoamine oxidase A) (Rattus norvegicus, UniProt P21396); test: (§1) Inhibitory activity against monoamine oxidase A (MAO A) from rat brain using a radiometric procedure with [3H]5-HT at 10 uM; details: rat brain monoamine oxidase A preparation, probe [3H]5-HT
# T1 sequence (P21396 whole entry): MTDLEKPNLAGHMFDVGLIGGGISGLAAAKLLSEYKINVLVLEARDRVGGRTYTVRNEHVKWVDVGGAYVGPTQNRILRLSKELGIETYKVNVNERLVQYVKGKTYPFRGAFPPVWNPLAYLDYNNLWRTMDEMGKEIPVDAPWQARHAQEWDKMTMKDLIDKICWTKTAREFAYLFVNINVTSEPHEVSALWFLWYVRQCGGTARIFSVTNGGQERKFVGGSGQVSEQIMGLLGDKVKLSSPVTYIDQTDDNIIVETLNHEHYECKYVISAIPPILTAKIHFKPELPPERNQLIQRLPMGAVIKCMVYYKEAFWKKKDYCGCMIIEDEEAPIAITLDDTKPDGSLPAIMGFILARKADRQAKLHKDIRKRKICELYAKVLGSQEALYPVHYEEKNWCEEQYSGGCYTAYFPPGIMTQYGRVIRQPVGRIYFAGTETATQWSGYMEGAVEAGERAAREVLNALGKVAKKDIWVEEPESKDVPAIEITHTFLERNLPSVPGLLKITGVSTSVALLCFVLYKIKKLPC
# Summary of the method: (§2)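 Rat brain mitochondrial MAO extract was preincubated with or without inhibitor for 15 min at 37 °C in 50 mM potassium phosphate, pH 7.4. […] Blanks contained 2 mM pargyline. Reactions were stopped with HCl, products extracted into ethyl acetate/toluene and counted by scintillation. Triplicates were averaged as % inhibition, and IC50 was taken from % inhibition vs log concentration.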
# [2] = target: T2, Amine oxidase [flavin-containing] B (Rattus norvegicus, UniProt P19643); test: (§3) Inhibitory activity against monoamine oxidase B (MAO B) from rat brain using a radiometric procedure with [14C]phenylethylamine at 1 uM
# T2 sequence (P19643 whole entry): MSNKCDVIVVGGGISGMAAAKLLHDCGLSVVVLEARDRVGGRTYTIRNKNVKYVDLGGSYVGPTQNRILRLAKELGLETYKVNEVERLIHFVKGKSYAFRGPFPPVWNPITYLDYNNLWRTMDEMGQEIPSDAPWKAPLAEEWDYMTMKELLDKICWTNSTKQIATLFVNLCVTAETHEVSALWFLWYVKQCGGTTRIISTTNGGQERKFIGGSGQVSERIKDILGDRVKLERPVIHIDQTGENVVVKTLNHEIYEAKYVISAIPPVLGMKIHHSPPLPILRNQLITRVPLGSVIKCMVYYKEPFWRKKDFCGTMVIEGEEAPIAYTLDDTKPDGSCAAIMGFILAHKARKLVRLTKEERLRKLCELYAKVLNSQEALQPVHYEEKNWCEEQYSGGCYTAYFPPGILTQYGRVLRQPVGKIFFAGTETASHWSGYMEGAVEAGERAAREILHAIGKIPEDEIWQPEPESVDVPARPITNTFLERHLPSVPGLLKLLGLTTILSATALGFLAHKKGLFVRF
# Summary of the method: (§4)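 Rat brain mitochondrial MAO extract was preincubated ± inhibitor for 15 min at 37 °C in 50 mM potassium phosphate, pH 7.4. […] Pargyline (2 mM) defined blanks. Acid stop, ethyl acetate/toluene extraction and scintillation counting followed. Triplicate means gave % inhibition, and IC50 was extrapolated from % inhibition vs log concentration plots.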
# [3] = target: T3, Amine oxidase [flavin-containing] A (Rattus norvegicus, UniProt P21396); test: (§5) Inhibitory activity against monoamine oxidase A (MAO A) from rat brain using a radiometric procedure with [3H]5-HT at 1 uM; summary of the method: as §2
# T3 sequence (P21396 whole entry): T1 sequence (P21396 whole entry)
# [4] = target: T3, Amine oxidase [flavin-containing] A; test: Inhibitory activity against monoamine oxidase A (MAO A) from rat brain using a radiometric procedure with [3H]5-HT; summary of the method: as §2
# [5] = target: T1, MAO A (monoamine oxidase A); test: Inhibitory activity against monoamine oxidase A (MAO A) from rat brain using a radiometric procedure with [3H]- serotonin at 1 uM; details: rat brain monoamine oxidase A preparation, probe [3H]-serotonin; summary of the method: as §2
# [6] = target: T4, MAO B (monoamine oxidase B) (Rattus norvegicus, UniProt P19643); test: Inhibitory activity against monoamine oxidase B (MAO B) from rat brain using a radiometric procedure with [14C]- phenethylamine at 1 uM; details: rat brain monoamine oxidase B preparation, probe [14C]-phenethylamine; summary of the method: as §4
# T4 sequence (P19643 whole entry): T2 sequence (P19643 whole entry)
# [7] = target: T4, MAO B (monoamine oxidase B); test: as §3; details: rat brain monoamine oxidase B preparation, probe [14C]phenylethylamine; summary of the method: as §4
# [8] = target: T1, MAO A (monoamine oxidase A); test: as §5; details: rat brain monoamine oxidase A preparation, probe [3H]5-HT; summary of the method: as §2
# [9] = target: T4, MAO B (monoamine oxidase B); test: (§6) Inhibitory activity against monoamine oxidase B (MAO B) from rat brain using a radiometric procedure with [14C]phenylethylamine at 10 uM; details: rat brain monoamine oxidase B preparation, probe [14C]phenylethylamine; summary of the method: as §4
# [10] = target: T4, MAO B (monoamine oxidase B); test: Inhibitory activity against monoamine oxidase B (MAO B) from rat brain using a radiometric procedure with [14C]- phenethylamine at 10 uM; details: rat brain monoamine oxidase B preparation, probe [14C]-phenethylamine; summary of the method: as §4
# [11] = target: T2, Amine oxidase [flavin-containing] B; test: Inhibitory activity against monoamine oxidase B (MAO B) from rat brain using a radiometric procedure with [14C]- phenethylamine.; summary of the method: as §4
# [12] = target: T3, Amine oxidase [flavin-containing] A; test: Inhibitory activity against monoamine oxidase A (MAO A) from rat brain using a radiometric procedure with [3H]- serotonin.; summary of the method: as §2
# [13] = target: T1, MAO A (monoamine oxidase A); test: Inhibitory activity against monoamine oxidase A (MAO A) from rat brain using a radiometric procedure with [3H]- serotonin at 10 uM; details: rat brain monoamine oxidase A preparation, probe [3H]-serotonin; summary of the method: as §2
# [14] = target: T2, Amine oxidase [flavin-containing] B; test: as §6; summary of the method: as §4
# [15] = target: T3, Amine oxidase [flavin-containing] A; test: as §1; summary of the method: as §2
# [16] = target: T2, Amine oxidase [flavin-containing] B; test: Inhibitory activity against monoamine oxidase B (MAO B) from rat brain using a radiometric procedure with [14C]- phenethylamine at<10 uM; summary of the method: as §4
# [17] = target: T4, MAO B (monoamine oxidase B); test: Inhibitory activity against monoamine oxidase B (MAO B) from rat brain using a radiometric procedure with [14C]- phenethylamine atb 10 uM; details: rat brain monoamine oxidase B preparation, probe [14C]-phenethylamine
# Summary of the method: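 Rat brain mitochondrial MAO extract preincubated ± inhibitor 15 min at 37 °C in 50 mM potassium phosphate pH 7.4. […] Blanks contained 2 mM pargyline. Stopped with HCl, products extracted into ethyl acetate/toluene, scintillation counted. Triplicates. IC50 from mean % inhibition vs log concentration plot.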
smiles,measurement,setting,value
Nc1ccc2[nH]c(=O)c3ccccc3c2c1,inhibition,[1],0%
CC(=O)Nc1ccc2[nH]c(C)c(C)c2c1,inhibition,[2],42%
same,inhibition,[3],< 1%
Nc1ccc2c(c1)-c1ccccc1S2(=O)=O,IC50,[4],1 µM
CC(=O)Nc1ccc2[nH]ccc2c1,inhibition at 1 µM,[5],0%
same,inhibition at 1 µM,[6],0%
CC(=O)NCCc1ccc2c(c1)c1ccccc1n2C,inhibition at 1 µM,[7],0%
same,inhibition,[8],50%
CC(=O)Nc1nc2cc(C)c(C)cc2s1,inhibition at 10 uM,[9],38%
same,inhibition,[1],54%
CC(=O)N(C)c1ccc2c(c1)-c1ccccc1S2(=O)=O,inhibition,[8],0%
CCCC(=O)Nc1ccc2c(c1)[nH]c1ccccc12,inhibition,[8],36%
CC(=O)Nc1ccc2c(c1)COCO2,inhibition at 10 uM,[9],22%
same,inhibition,[1],42%
O=CN(C=O)c1ccc2c(c1)S(=O)(=O)c1ccccc1C2=O,inhibition at 10 uM,[9],3%
same,inhibition,[1],18%
CC(=O)Nc1nc2cc(C)c(C)cc2[nH]1,inhibition at 10 uM,[9],18%
same,inhibition,[1],50%
CC(=O)Nc1ccc2[nH]c3ccccc3c2c1,inhibition at 10 µM,[10],37%
CC(=O)Nc1ccc2c(c1)C(=O)c1ccccc1C2=O,IC50,[11],3.5 µM
same,IC50,[12],0.16 µM
CCCc1ccc2c(c1)S(=O)(=O)c1cc(NC(C)=O)ccc1C2=O,inhibition at 10 uM,[9],-7%
same,IC50,[4],0.02 µM
CC(=O)Nc1ccc(Nc2ccccc2)c(NC(C)=O)c1,inhibition at 10 µM,[10],4%
same,inhibition at 10 µM,[13],4%
CC(=O)Nc1ccc2c(c1)S(=O)(=O)c1ccccc1N2,inhibition,[14],22%
same,inhibition,[15],74%
CC(=O)Nc1ccc2[nH]c(=O)c3ccccc3c2c1,inhibition at 1 µM,[7],11%
same,inhibition,[8],0%
CNc1ccc2c(c1)-c1ccccc1S2(=O)=O,inhibition,[8],34%
CC(=O)Nc1cc2ccccc2oc1=O,inhibition at 1 µM,[5],5%
same,inhibition,[16],53%
CC(=O)Nc1ccc2c(c1)[nH]c1ccccc12,inhibition at 10 uM,[17],38%
same,IC50,[12],0.043 µM
CC(=O)Nc1ccc2c(c1)C(=O)c1cc([N+](=O)[O-])ccc1-2,IC50,[4],1.3 µM
CC(=O)Nc1ccc2c(cnn2C(C)=O)c1,inhibition at 1 µM,[5],4%
same,inhibition at 1 µM,[6],27%
CC(=O)Nc1ccc2c(c1)oc(=O)c1ccccc12,inhibition at 1 µM,[6],8%
same,IC50,[12],0.04 µM
CCC(=O)Nc1ccc2c(c1)-c1ccccc1S2(=O)=O,IC50,[4],1.2 µM
CC(=O)NCc1ccc2c(c1)c1ccccc1n2C,inhibition at 1 µM,[7],30%
same,inhibition,[8],16%
CC(=O)Nc1ccc2c(c1)[nH]c1ccc(Br)cc12,inhibition,[8],61%
CC(=O)Nc1ccc2c(c1)c(O)nc1ccccc12,inhibition at 1 µM,[7],0%
same,inhibition,[8],55%
CC(=O)Nc1cccc2c1C(=O)c1ccccc1C2=O,inhibition at 1 µM,[5],12%
